Assay results published in ChEMBL document CHEMBL4689842, “EUbOPEN Chemogenomics Library wave 1” (2021).
Several values for one entry are separate records, joined by “and”; a condition that tells them apart may be missing. Equal values may be shown once.

What was measured:
Assay type in all cases: toxicity, cell-based
HEK-293T = experiment: Incucyte cell viability with HEK293T; details: human, 10 µM, compound concentration 10 uM; also: filed as whole numbers so only -1 and 0 and 1 occur
U2OS = experiment: Incucyte cell viability with U2OS; details: human, 10 µM, compound concentration 10 uM; also: filed as whole numbers so only -1 and 0 and 1 occur
Fibroblast = experiment: Multiplex assay against human fibroblast
In short: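 At seeding, live cells were stained with Hoechst33342, BioTracker Green Microtubule Cytoskeleton Dye, MitoTracker Red and Annexin V Alexa Fluor 680. After compound addition they were imaged on a CQ1 microscope at 37°C and 5% CO2, and CellPathfinder machine-learning gating sorted them into Hoechst high-intensity objects or normal cells, with normal cells further split into healthy, pyknosed or fragmented nuclei and pyknosed cells into mitotic or apoptotic. Tubulin, mitochondrial-mass and membrane-permeability phenotypes are given as per cents of cells with healthy nuclei.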

[1] = 6 h, replicate number 1, timepoint 6 hours
[2] = 12 h, replicate number 1, timepoint 12 hours
[3] = 18 h, replicate number 1, timepoint 18 hours
[4] = 24 h, replicate number 1, timepoint 24 hours
[5] = 12 h, 1 µM, compound concentration 1 uM, replicate 1
[6] = 12 h, 1 µM, compound concentration 1 uM, replicate 2
[7] = 12 h, 10 µM, compound concentration 10 uM, replicate 1
[8] = 12 h, 10 µM, compound concentration 10 uM, replicate 2
[9] = 24 h, 1 µM, compound concentration 1 uM, replicate 1
[10] = 24 h, 1 µM, compound concentration 1 uM, replicate 2
[11] = 24 h, 10 µM, compound concentration 10 uM, replicate 1
[12] = 24 h, 10 µM, compound concentration 10 uM, replicate 2
[13] = 48 h, 10 µM, compound concentration 10 uM, replicate 1
[14] = 48 h, 10 µM, compound concentration 10 uM, replicate 2

## COc1cc(N2CCC(N(C)C)CC2)ccc1Nc1ncc(Cl)c(Nc2ccccc2P(C)(C)=O)n1
HEK-293T; [1]
  Growth Rate: 0
HEK-293T; [2]
  Growth Rate: 0
HEK-293T; [3]
  Growth Rate: 0
HEK-293T; [4]
  Growth Rate: 0
U2OS; 0 h, replicate number 1, timepoint 0 hours
  Growth Rate: 0
U2OS; [1]
  Growth Rate: 0
U2OS; [2]
  Growth Rate: 0
U2OS; [3]
  Growth Rate: 0
U2OS; [4]
  Growth Rate: 0
Fibroblast; [5]
  Population Apoptotic (%): 64%
  Population Fragmented Nuclei (%): 26%
  Population Healthy Nuclei (%): 56%
  Population Hoechst High Intensity Objects (%): 14%
  Population Membrane Permeable-Phenotype (%): 8%
  Population Mitochondria Different-Phenotype (%): 6%
  Population Mitotic Cells (%): 35%
  Population Normal (%): 85%
  Population Pyknosed Nuclei (%): 16%
  Population Tubulin-Different-Phenotype (%): 6%
  Total Cell Count: 202
Fibroblast; [6]
  Population Apoptotic (%): 42%
  Population Fragmented Nuclei (%): 52%
  Population Healthy Nuclei (%): 31%
  Population Hoechst High Intensity Objects (%): 24%
  Population Membrane Permeable-Phenotype (%): 14%
  Population Mitochondria Different-Phenotype (%): 7%
  Population Mitotic Cells (%): 57%
  Population Normal (%): 75%
  Population Pyknosed Nuclei (%): 15%
  Population Tubulin-Different-Phenotype (%): 21%
  Total Cell Count: 58
Fibroblast; [7]
  Population Apoptotic (%): 73% and 69%
  Population Fragmented Nuclei (%): 27% and 24%
  Population Healthy Nuclei (%): 45% and 57%
  Population Hoechst High Intensity Objects (%): 13%
  Population Mitochondria Different-Phenotype (%): 7% and 6%
  Population Mitotic Cells (%): 26% and 30%
  Population Normal (%): 86%
  Population Pyknosed Nuclei (%): 27% and 17%
  Total Cell Count: 98 and 215
Fibroblast; [8]
  Population Apoptotic (%): 37% and 88%
  Population Fragmented Nuclei (%): 45% and 26%
  Population Healthy Nuclei (%): 32%
  Population Hoechst High Intensity Objects (%): 39% and 16%
  Population Membrane Permeable-Phenotype (%): 8% and 15%
  Population Normal (%): 60% and 83%
  Population Pyknosed Nuclei (%): 21% and 40%
  Population Tubulin-Different-Phenotype (%): 41% and 90%
  Total Cell Count: 61 and 73
Fibroblast; [9]
  Population Apoptotic (%): 96%
  Population Fragmented Nuclei (%): 18%
  Population Healthy Nuclei (%): 65%
  Population Hoechst High Intensity Objects (%): 14%
  Population Membrane Permeable-Phenotype (%): 6%
  Population Mitotic Cells (%): 3%
  Population Normal (%): 85%
  Population Pyknosed Nuclei (%): 16%
  Population Tubulin-Different-Phenotype (%): 4%
  Total Cell Count: 204
Fibroblast; [10]
  Population Apoptotic (%): 57%
  Population Fragmented Nuclei (%): 43%
  Population Healthy Nuclei (%): 38%
  Population Hoechst High Intensity Objects (%): 32%
  Population Membrane Permeable-Phenotype (%): 0%
  Population Mitochondria Different-Phenotype (%): 6%
  Population Mitotic Cells (%): 42%
  Population Normal (%): 67%
  Population Pyknosed Nuclei (%): 17%
  Population Tubulin-Different-Phenotype (%): 13%
  Total Cell Count: 58
Fibroblast; [11]
  Population Apoptotic (%): 68% and 88%
  Population Fragmented Nuclei (%): 29% and 31%
  Population Healthy Nuclei (%): 50% and 54%
  Population Hoechst High Intensity Objects (%): 13%
  Population Mitochondria Different-Phenotype (%): 14% and 9%
  Population Mitotic Cells (%): 31% and 11%
  Population Normal (%): 86%
  Population Pyknosed Nuclei (%): 19% and 14%
  Total Cell Count: 94 and 210
Fibroblast; [12]
  Population Apoptotic (%): 66% and 92%
  Population Fragmented Nuclei (%): 47% and 26%
  Population Healthy Nuclei (%): 35% and 15%
  Population Hoechst High Intensity Objects (%): 39% and 38%
  Population Normal (%): 60% and 61%
  Population Tubulin-Different-Phenotype (%): 41% and 100%
  Total Cell Count: 56 and 75
Fibroblast; [13]
  Population Apoptotic (%): 87%
  Population Fragmented Nuclei (%): 47%
  Population Healthy Nuclei (%): 41%
  Population Hoechst High Intensity Objects (%): 22%
  Population Membrane Permeable-Phenotype (%): 20%
  Population Mitochondria Different-Phenotype (%): 23%
  Population Mitotic Cells (%): 12%
  Population Normal (%): 77%
  Population Pyknosed Nuclei (%): 10%
  Population Tubulin-Different-Phenotype (%): 70%
  Total Cell Count: 94
Fibroblast; [14]
  Population Apoptotic (%): 66%
  Population Fragmented Nuclei (%): 34%
  Population Healthy Nuclei (%): 61%
  Population Hoechst High Intensity Objects (%): 16%
  Population Membrane Permeable-Phenotype (%): 22%
  Population Mitochondria Different-Phenotype (%): 9%
  Population Mitotic Cells (%): 33%
  Population Normal (%): 83%
  Population Pyknosed Nuclei (%): 4%
  Population Tubulin-Different-Phenotype (%): 56%
  Total Cell Count: 86
